Source: ChEMBL document CHEMBL1140918, “Candidate selection and preclinical evaluation of N-tert-butyl isoquine (GSK369796), an affordable and effective 4-aminoquinoline antimalarial for the 21st century” (J Med Chem, 2009)
The source made the active and inactive calls. The rule behind the calls is not given here.

Tests used:
Heme [1] = test: Binding affinity to heme in DMSO assessed as equilibrium constant by UV-visible spectrophotometry; set-up: scale not given here
In short: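 Haem titrations were run in buffered 40% DMSO so that haem stays monomeric and aggregation and μ-oxo dimer formation are minimised. Binding data were fitted mathematically to two alternative binding-process models to pick the best fit.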

Heme [2] = test: Binding affinity to heme in 12 mM SDS surfactant assessed as equilibrium constant by UV-visible spectrophotometry
Plasmodium yoelii [3] = test: Antimalarial activity as reduced parasitaemia at day 4 against Plasmodium yoelii 17X infected CD1 mice (Mus musculus) at 40 mg/kg; type: functional, organism-based; set-up: dose 40 mg/kg
In short: (§1)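 Standard Peters 4-day test in female age-matched CD1 mice, randomised into groups of 5. Mice were infected iv on day 0 with 6.4 × 10^6 or 10.0 × 10^6 parasites (P. berghei or P. yoelii) from infected donors. Peripheral-blood parasitaemia was read by flow cytometry at day 4 and compared with vehicle-treated groups. Doses ranged up to 40 mg/kg.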

[4] = Ratio of drug level in blood to plasma in human; type: ADME, cell-free; details: read-out: BPR
In short: (§2)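 Red blood cell association measured in vitro in whole blood from the species named, alongside plasma protein binding. Read-out is the ratio of drug concentration in whole blood to that in plasma.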

Cytochrome P450 2C8 = target: T1, Cytochrome P450 2C8 (Homo sapiens, UniProt P10632); test: Inhibition of human recombinant CYP2C8; type: ADME
T1 sequence (P10632 whole entry): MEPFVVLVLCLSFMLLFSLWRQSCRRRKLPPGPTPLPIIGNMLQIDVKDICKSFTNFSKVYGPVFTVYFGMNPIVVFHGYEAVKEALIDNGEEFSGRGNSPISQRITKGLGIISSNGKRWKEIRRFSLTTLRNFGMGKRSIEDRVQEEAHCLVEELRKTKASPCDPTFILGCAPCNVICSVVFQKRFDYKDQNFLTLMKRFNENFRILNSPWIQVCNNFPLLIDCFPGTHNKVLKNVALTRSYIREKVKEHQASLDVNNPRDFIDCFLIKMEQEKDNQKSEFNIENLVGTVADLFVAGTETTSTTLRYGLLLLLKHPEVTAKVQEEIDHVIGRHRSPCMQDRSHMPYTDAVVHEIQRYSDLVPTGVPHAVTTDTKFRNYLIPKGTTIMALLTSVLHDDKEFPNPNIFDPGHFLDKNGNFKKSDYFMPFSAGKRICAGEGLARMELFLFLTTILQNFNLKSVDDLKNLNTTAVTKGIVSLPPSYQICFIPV
In short: (§3)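 Concentration-dependent inhibition of major human cytochrome P450 isozymes (recombinant enzymes) was tested using fluorescent probe substrates. Mean IC50 values were reported.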

Cytochrome P450 3A4 [5] = target: T2, Cytochrome P450 3A4 (Homo sapiens, UniProt P08684); test: Inhibition of human recombinant CYP3A4 using […] as substrate; type: ADME
[6] = Elimination half life in orally dosed monkey; type: ADME, organism-based, Macaca mulatta; details: rhesus monkey, in vivo, po; read-out: beta t1/2 (converted)
In short: (§4)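 Single intravenous and oral doses were given to the mouse, rat, dog and/or monkey. Drug was measured in blood to derive blood clearance, elimination half-life and % oral bioavailability.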

[7] = target: Voltage-gated inwardly rectifying potassium channel KCNH2 (Homo sapiens, UniProt Q12809); test: Inhibition of human cloned ERG
Homo sapiens = species: Homo sapiens; test: Protein binding in human; type: ADME, organism-based; details: in vivo
In short: (§5)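 Protein binding and blood-cell association were assessed in vitro in plasma or whole blood from preclinical species and humans.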

Plasmodium berghei = test: Antimalarial activity as reduced parasitaemia against Plasmodium berghei ANKA infected CD1 mice (Mus musculus) after 4 days; type: functional; details: 96 h; in short: as §1
Mus musculus = species: Mus musculus; test: Protein binding in mouse; type: ADME, organism-based; details: in vivo; in short: as §5
[8] = Oral bioavailability in mouse; type: ADME, organism-based; details: in vivo; in short: as §4
Plasmodium yoelii [9] = test: Antimalarial activity as ED100 in peripheral blood at day 23 against Plasmodium yoelii 17X infected CD1 mice (Mus musculus); type: functional
[10] = Clearance in iv and orally dosed monkey blood; type: ADME, organism-based, Macaca mulatta; details: rhesus monkey, whole blood; in short: as §4
Plasmodium falciparum [11] = test: Antimalarial activity against chloroquine-resistant Plasmodium falciparum K1 in human erythrocytes after 48 hrs by [3H]hypoxanthine uptake; type: functional, organism-based
In short: (§6)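 P. falciparum grown in human erythrocytes in RPMI 1640 with 25 mM HEPES, 32 mM NaHCO3 and 10% human serum, gassed 3% O2/4% CO2/93% N2. Assay at 2% parasitemia, 0.5% hematocrit, drug stocks in DMSO diluted in medium, in triplicate. After 24 h at 37 °C, [3H]-hypoxanthine added and incubation continued 24 h. Scintillation counting; IC50 by probit interpolation of log dose-response, three independent experiments.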

[12] = Elimination half life in orally dosed mouse; type: ADME, organism-based; details: in vivo, po, read-out: beta t1/2 (converted); in short: as §4
Cytochrome P450 2C19 = Cytochrome P450 2C19 (Homo sapiens, UniProt P33261); test: Inhibition of human recombinant CYP2C19; type: ADME; in short: as §3
[13] = Ratio of drug level in blood to plasma in dog; type: ADME, cell-free, Canis lupus familiaris; details: read-out: BPR; in short: as §2
Plasmodium falciparum [14] = test: Antimalarial activity against chloroquine-sensitive Plasmodium falciparum HB3 in human erythrocytes after 48 hrs by [3H]hypoxanthine uptake; type: functional, organism-based; in short: as §6
[15] = Clearance in iv and orally dosed rat blood; type: ADME, organism-based; details: whole blood; in short: as §4
[16] = Oral bioavailability in dog; type: ADME, organism-based, Canis lupus familiaris; details: in vivo; in short: as §4
Cytochrome P450 3A4 [17] = target: T2, Cytochrome P450 3A4; test: Inhibition of human recombinant CYP3A4 using phenyl-piperazinyl-methyl-benzyl-resofurin as substrate; type: ADME; in short: as §3
Cytochrome P450 2D6 = Cytochrome P450 2D6 (Homo sapiens, UniProt P10635); test: Inhibition of human recombinant CYP2D6; type: ADME; in short: as §3
Cytochrome P450 1A2 = target: T3, Cytochrome P450 1A2 (Homo sapiens, UniProt P05177); test: Inhibition of human recombinant CYP1A2; type: ADME; in short: as §3
T3 sequence (P05177 whole entry): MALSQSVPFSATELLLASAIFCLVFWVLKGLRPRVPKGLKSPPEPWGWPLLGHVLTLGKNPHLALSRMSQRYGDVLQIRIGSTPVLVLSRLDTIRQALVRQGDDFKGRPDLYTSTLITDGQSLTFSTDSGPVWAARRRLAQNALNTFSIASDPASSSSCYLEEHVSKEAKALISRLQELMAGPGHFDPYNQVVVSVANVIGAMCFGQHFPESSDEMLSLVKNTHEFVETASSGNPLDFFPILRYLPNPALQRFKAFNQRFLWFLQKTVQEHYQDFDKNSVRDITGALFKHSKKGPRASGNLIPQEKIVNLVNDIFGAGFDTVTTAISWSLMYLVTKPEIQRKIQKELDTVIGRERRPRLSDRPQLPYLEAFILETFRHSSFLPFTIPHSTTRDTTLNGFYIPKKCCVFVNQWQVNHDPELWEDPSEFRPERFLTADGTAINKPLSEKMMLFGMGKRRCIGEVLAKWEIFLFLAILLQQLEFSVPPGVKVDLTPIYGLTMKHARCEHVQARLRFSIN

Plasmodium falciparum [18] = test: Antimalarial activity against chloroquine-sensitive Plasmodium falciparum 3D7 in human erythrocytes after 48 hrs by [3H]hypoxanthine uptake; type: functional, organism-based; in short: as §6
[19] = Clearance in iv and orally dosed dog blood; type: ADME, organism-based, Canis lupus familiaris; details: whole blood; in short: as §4
[20] = Oral bioavailability in rat; type: ADME, organism-based; details: in vivo; in short: as §4
Cytochrome P450 2C9 = Cytochrome P450 2C9 (Homo sapiens, UniProt P11712); test: Inhibition of human recombinant CYP2C9; type: ADME; in short: as §3
[21] = Oral bioavailability in monkey; type: ADME, organism-based, Macaca mulatta; details: rhesus monkey, in vivo; in short: as §4
[22] = Clearance in iv and orally dosed mouse blood; type: ADME, organism-based; details: whole blood; in short: as §4
Plasmodium yoelii [23] = test: Antimalarial activity as reduced parasitaemia against Plasmodium yoelii 17X infected CD1 mice (Mus musculus) after 4 days; type: functional; details: 96 h
Rhesus monkey = test: Toxicity in monkey assessed as increase in QTc interval; type: organism-based, Macaca mulatta; details: in vivo
In short: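 Repeat-dose toxicity studies in monkeys, with QTc intervals and ECG rhythm monitored.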

Heme [24] = test: Binding affinity to heme in 50 mM SDS surfactant assessed as equilibrium constant by UV-visible spectrophotometry
Heme [25] = test: Binding affinity to heme in 20 mM CTAB surfactant assessed as equilibrium constant by UV-visible spectrophotometry
Heme [26] = test: Binding affinity to heme in 20 mM SDS surfactant assessed as equilibrium constant by UV-visible spectrophotometry
Heme [27] = test: Binding affinity to heme in 5 mM CTAB surfactant assessed as equilibrium constant by UV-visible spectrophotometry
Heme [28] = test: Binding affinity to heme in […] CTAB surfactant assessed as equilibrium constant by UV-visible spectrophotometry
Heme [29] = test: Binding affinity to heme in 1.2 mM TX-100 surfactant assessed as equilibrium constant by UV-visible spectrophotometry
Plasmodium yoelii [30] = test: Antimalarial activity as ED100 in peripheral blood against Plasmodium yoelii 17X infected CD1 mice (Mus musculus) after 4 days; type: functional

Sequence of Voltage-gated inwardly rectifying potassium channel KCNH2 (Q12809 whole entry): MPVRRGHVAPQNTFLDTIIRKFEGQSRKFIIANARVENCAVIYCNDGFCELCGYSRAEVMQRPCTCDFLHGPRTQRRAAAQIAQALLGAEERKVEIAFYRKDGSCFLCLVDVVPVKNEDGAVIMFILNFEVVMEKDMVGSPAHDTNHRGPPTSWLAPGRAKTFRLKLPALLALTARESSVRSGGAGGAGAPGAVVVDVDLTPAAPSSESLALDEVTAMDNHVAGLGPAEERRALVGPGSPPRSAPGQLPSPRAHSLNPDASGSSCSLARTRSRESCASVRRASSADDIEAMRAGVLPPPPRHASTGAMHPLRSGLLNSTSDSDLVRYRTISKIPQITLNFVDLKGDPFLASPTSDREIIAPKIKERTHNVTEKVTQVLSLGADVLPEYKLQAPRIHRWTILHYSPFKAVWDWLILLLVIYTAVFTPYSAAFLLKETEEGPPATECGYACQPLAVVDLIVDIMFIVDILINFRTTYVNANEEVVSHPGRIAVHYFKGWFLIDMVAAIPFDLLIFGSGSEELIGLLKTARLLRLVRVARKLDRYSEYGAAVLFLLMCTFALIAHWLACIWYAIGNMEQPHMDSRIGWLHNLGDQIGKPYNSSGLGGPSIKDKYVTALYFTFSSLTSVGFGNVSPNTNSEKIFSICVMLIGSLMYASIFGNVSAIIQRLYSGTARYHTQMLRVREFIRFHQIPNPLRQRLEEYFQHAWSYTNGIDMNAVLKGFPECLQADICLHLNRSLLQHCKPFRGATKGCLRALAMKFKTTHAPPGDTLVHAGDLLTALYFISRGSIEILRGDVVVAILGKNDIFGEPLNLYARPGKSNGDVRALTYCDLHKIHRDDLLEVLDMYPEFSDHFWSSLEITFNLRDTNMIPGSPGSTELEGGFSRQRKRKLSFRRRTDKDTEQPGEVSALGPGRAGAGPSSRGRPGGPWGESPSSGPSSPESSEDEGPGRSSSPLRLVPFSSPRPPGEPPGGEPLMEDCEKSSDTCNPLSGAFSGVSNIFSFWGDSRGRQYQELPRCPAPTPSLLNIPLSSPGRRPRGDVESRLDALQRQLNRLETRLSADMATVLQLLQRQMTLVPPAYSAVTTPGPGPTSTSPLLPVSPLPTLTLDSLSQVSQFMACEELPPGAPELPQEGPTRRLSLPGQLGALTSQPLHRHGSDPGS
T2 sequence (P08684 whole entry): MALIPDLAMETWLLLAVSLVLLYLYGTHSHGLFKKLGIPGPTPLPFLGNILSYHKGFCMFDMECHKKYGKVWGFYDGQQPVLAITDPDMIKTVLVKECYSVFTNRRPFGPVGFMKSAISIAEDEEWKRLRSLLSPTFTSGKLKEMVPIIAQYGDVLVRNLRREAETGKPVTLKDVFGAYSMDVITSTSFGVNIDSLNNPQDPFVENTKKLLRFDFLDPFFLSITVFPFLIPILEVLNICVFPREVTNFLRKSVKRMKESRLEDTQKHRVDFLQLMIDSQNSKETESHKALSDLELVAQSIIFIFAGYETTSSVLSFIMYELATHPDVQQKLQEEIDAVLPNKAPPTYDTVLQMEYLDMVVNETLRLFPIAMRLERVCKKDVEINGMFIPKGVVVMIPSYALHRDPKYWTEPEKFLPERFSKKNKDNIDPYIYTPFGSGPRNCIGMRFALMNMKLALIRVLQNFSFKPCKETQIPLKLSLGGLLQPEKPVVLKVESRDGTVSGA
Sequence of Cytochrome P450 2C19 (P33261 whole entry): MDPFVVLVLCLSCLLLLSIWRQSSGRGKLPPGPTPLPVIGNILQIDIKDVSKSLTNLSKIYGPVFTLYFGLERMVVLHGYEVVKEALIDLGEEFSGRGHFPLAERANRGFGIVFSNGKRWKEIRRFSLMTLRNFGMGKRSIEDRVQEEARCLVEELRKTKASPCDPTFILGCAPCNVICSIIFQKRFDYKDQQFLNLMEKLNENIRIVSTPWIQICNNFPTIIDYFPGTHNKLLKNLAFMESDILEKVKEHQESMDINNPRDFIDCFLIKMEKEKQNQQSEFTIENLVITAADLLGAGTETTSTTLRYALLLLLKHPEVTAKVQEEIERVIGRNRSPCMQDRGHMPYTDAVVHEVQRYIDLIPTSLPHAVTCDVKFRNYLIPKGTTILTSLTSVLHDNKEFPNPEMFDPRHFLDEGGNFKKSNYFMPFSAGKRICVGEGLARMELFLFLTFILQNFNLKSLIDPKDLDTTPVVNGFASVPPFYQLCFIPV
Sequence of Cytochrome P450 2C9 (P11712 whole entry): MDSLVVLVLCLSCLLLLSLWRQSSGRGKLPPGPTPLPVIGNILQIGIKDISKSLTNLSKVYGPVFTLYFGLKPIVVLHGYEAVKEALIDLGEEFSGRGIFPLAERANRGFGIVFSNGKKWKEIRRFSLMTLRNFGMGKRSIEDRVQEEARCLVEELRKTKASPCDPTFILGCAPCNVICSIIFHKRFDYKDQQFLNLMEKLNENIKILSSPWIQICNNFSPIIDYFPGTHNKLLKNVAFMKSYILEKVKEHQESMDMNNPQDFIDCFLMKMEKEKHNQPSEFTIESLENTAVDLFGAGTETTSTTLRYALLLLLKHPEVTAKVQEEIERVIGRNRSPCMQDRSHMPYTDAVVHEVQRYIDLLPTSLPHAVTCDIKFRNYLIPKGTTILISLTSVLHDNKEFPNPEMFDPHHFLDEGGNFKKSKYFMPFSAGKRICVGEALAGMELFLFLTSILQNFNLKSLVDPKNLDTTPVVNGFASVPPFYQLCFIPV
Sequence of Cytochrome P450 2D6 (P10635 whole entry): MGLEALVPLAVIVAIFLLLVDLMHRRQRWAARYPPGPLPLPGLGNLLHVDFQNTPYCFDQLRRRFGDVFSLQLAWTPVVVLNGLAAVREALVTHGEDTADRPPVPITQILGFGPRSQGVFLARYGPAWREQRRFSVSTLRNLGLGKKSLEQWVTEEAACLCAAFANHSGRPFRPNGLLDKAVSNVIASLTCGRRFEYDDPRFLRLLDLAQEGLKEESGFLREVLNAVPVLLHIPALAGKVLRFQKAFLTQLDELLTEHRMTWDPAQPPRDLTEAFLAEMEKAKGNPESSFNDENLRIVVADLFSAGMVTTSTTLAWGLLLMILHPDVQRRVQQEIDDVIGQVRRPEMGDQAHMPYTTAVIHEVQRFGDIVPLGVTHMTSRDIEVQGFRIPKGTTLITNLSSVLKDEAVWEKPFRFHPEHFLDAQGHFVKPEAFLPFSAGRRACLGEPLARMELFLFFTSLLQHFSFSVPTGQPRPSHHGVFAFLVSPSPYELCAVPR

OC(c1cc(C(F)(F)F)nc2c(C(F)(F)F)cccc12)C1CCCCN1 (stereo not given)
Activity (Heme [1]): 3.84

c1ccncc1
Activity (Heme [2]): 2.24

CC(C)(C)NCc1cc(Nc2ccnc3cc(Cl)ccc23)ccc1F
Activity (Plasmodium yoelii [3]): inactive

CC(C)(C)NCc1ccc(Nc2ccnc3cc(Cl)ccc23)cc1O [GSK-369796]
blood plasma ratio [4]: 1.2
IC50 (Cytochrome P450 2C8): 23 µM
IC50 (Cytochrome P450 3A4 [5]): Active
half-life [6]: 11 h
IC50 [7]: 7.5 µM
Activity (Homo sapiens): 88%
ED50 (Plasmodium berghei): 2.8 mg/kg
ED90 (Plasmodium berghei): 4.7 mg/kg
Activity (Mus musculus): 93%
bioavailability [8]: 100%
Activity (Plasmodium yoelii [9]): 20 mg/kg
clearance [10]: 14.5 mL/min/kg
IC50 (Plasmodium falciparum [11]): 0.0132 µM
half-life [12]: 3 h
IC50 (Cytochrome P450 2C19): 24 µM
blood plasma ratio [13]: 15
IC50 (Plasmodium falciparum [14]): 0.0126 µM
Activity (Heme [1]): 5.23
clearance [15]: 26 mL/min/kg
bioavailability [16]: 68%
IC50 (Cytochrome P450 3A4 [17]): > 100 µM
IC50 (Cytochrome P450 2D6): 3 µM
IC50 (Cytochrome P450 1A2): 29 µM
IC50 (Plasmodium falciparum [18]): 0.0112 µM
clearance [19]: 6.3 mL/min/kg
bioavailability [20]: 89%
IC50 (Cytochrome P450 2C9): ≥ 90 µM
bioavailability [21]: 100%
clearance [22]: 17 mL/min/kg
ED50 (Plasmodium yoelii [23]): 3.8 mg/kg
ED90 (Plasmodium yoelii [23]): 5.4 mg/kg

CCNCc1ccc(Nc2ccnc3cc(Cl)ccc23)cc1O [DESETHYL ISOQUINE]
IC50 (Cytochrome P450 2C8): 23 µM
IC50 (Cytochrome P450 3A4 [5]; read-out: IC50): > 100 µM
ED50 (Plasmodium berghei): 5.3 mg/kg
ED90 (Plasmodium berghei): 7.3 mg/kg
clearance [10]: 49 mL/min/kg
IC50 (Plasmodium falciparum [11]): 0.0176 µM
IC50 (Cytochrome P450 2C19): 62 µM
IC50 (Plasmodium falciparum [14]): 0.0142 µM
IC50 (Cytochrome P450 3A4 [17]): ≥ 55 µM
IC50 (Cytochrome P450 2D6): 3.4 µM
IC50 (Cytochrome P450 1A2): 8 µM
IC50 (Plasmodium falciparum [18]): 0.0092 µM
clearance [19]: 12 mL/min/kg
IC50 (Cytochrome P450 2C9): > 100 µM
bioavailability [21]: 40%

CCCCN(CCCC)CCC(O)c1cc2c(Cl)cc(Cl)cc2c2cc(C(F)(F)F)ccc12 (stereo not given) [HALOFANTRINE]
Activity (Rhesus monkey): Toxic

C=C[C@H]1CN2CC[C@H]1C[C@H]2[C@H](O)c1ccnc2ccc(OC)cc12
Activity (Heme [1]): 4.4

CCN(CC)Cc1ccc(Nc2ccnc3cc(Cl)ccc23)cc1O [ISOQUINE]
IC50 (Cytochrome P450 3A4 [5]): Active
Activity (Plasmodium yoelii [3]): inactive
IC50 [7]: 3.9 µM
ED50 (Plasmodium berghei): 3.7 mg/kg
ED90 (Plasmodium berghei): 5.3 mg/kg
IC50 (Plasmodium falciparum [11]): 0.0176 µM
IC50 (Plasmodium falciparum [14]): 0.0126 µM
IC50 (Plasmodium falciparum [18]): 0.0116 µM
clearance [19]: 151 mL/min/kg

CCN(CC)CCCC(C)Nc1ccnc2cc(Cl)ccc12 (stereo not given) [CHLOROQUINE]
Activity (Rhesus monkey): Toxic
Activity (Heme [24]): 3.8
Activity (Heme [25]): 4.7
Activity (Heme [1]): 5.3
Activity (Heme [26]): 4.4
Activity (Heme [27]): 4.69
Activity (Heme [28]): 4
Activity (Heme [29]): 6.23
Activity (Plasmodium yoelii [30]): >40 mg/kg
ED50 (Plasmodium yoelii [23]): 3.3 mg/kg
ED90 (Plasmodium yoelii [23]): 4.4 mg/kg

CCNCc1cc(Nc2ccnc3cc(Cl)ccc23)ccc1O [DESETHYL AMODIAQUINE]
Activity (Plasmodium yoelii [3]): inactive
IC50 [7]: 9.5 µM
Activity (Homo sapiens): 86%
Activity (Mus musculus): 74%
IC50 (Cytochrome P450 3A4 [17]): > 100 µM

CCN(CC)Cc1cc(Nc2ccnc3cc(Cl)ccc23)ccc1O.Cl
ED50 (Plasmodium berghei): 2.1 mg/kg
ED90 (Plasmodium berghei): 3.2 mg/kg
IC50 (Plasmodium falciparum [11]): 0.0155 µM
IC50 (Plasmodium falciparum [14]): 0.0096 µM
Activity (Heme [1]): 4.4
IC50 (Plasmodium falciparum [18]): 0.0112 µM
Activity (Plasmodium yoelii [30]): >40 mg/kg
ED50 (Plasmodium yoelii [23]): 2.6 mg/kg
ED90 (Plasmodium yoelii [23]): 3.7 mg/kg
